ChEMBL document CHEMBL1137343, “4-arylazo-3,5-diamino-1H-pyrazole CDK inhibitors: SAR study, crystal structure in complex with CDK2, selectivity, and cellular effects” (J Med Chem, 2006)

Legend:
HT-29 [1] = assay: Inhibition of GAPDH mRNA synthesis in HT29 cells measured as number of copies per 10^6 cells by RT PCR at 70 uM after 6 hrs; format: functional, Homo sapiens
In short: (§1)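 HT-29 cells (5 × 10⁶) treated for 3, 6 or 12 h; total RNA extracted with TRI reagent, 3 µg reverse transcribed with random primers and M-MLV RT (42 °C, 60 min). Absolute transcript copies quantified by TaqMan real-time PCR, 50 cycles, against diluted gene-specific amplicon standards (30–1 000 000 copies); duplicate PCR per sample; values are means of four determinations ± SD.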

HT-29 [2] = assay: Inhibition of GAPDH mRNA synthesis in HT29 cells measured as number of copies per 10^6 cells by RT PCR at 70 uM after 12 hrs; format: functional, Homo sapiens; in short: as §1
HT-29 [3] = assay: Inhibition of CEA mRNA synthesis in HT29 cells measured as number of copies per 10^6 cells by RT PCR at 70 uM after 3 hrs; format: functional, Homo sapiens
In short: (§2)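 HT-29 cells were treated 3, 6 or 12 h; total RNA extracted with TRI reagent. 3 µg RNA reverse-transcribed with random primers and M-MLV RT at 42 °C for 60 min. CEA transcripts quantified by TaqMan real-time PCR: 50 cycles of 95 °C 15 s and 65 °C 15 s. Absolute copies came from amplicon standards of 30 to 10^6 copies, expressed per 10^6 cells. Samples run in duplicate PCR; values average of four determinations ± SD.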

HT-29 [4] = assay: Inhibition of CEA mRNA synthesis in HT29 cells measured as number of copies per 10^6 cells by RT PCR at 70 uM after 6 hrs; format: functional, Homo sapiens; in short: as §2
HT-29 [5] = assay: Inhibition of CEA mRNA synthesis in HT29 cells measured as number of copies per 10^6 cells by RT PCR at 70 uM after 12 hrs; format: functional, Homo sapiens; in short: as §2
HT-29 [6] = assay: Inhibition of EpCAM mRNA synthesis in HT29 cells measured as number of copies per 10^6 cells by RT PCR at 70 uM after 3 hrs; format: functional, Homo sapiens; in short: as §1
HT-29 [7] = assay: Inhibition of EpCAM mRNA synthesis in HT29 cells measured as number of copies per 10^6 cells by RT PCR at 70 uM after 6 hrs; format: functional, Homo sapiens; in short: as §1
HT-29 [8] = assay: Inhibition of EpCAM mRNA synthesis in HT29 cells measured as number of copies per 10^6 cells by RT PCR at 70 uM after 12 hrs; format: functional, Homo sapiens; in short: as §1
HT-29 [9] = assay: Inhibition of GAPDH mRNA synthesis in HT29 cells measured as number of copies per 10^6 cells by RT PCR at 70 uM after 3 hrs; format: functional, Homo sapiens; in short: as §1
HT-29 [10] = assay: Cell cycle arrest in HT29 cells by accumulation at G0/G1 phase at 70 uM after 3 hrs; format: functional, Homo sapiens
In short: (§3)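 Subconfluent, asynchronous HT-29 cells were treated 3, 6 or 12 h, then pulsed with 10 µM BrdU for 30 min at 37 °C. Cells were fixed in ice-cold 70% ethanol, DNA denatured in 2 M HCl and neutralised with borate. Staining used FITC anti-BrdU, then propidium iodide (0.1 mg/mL) with RNase A. Analysis by flow cytometry with 488 nm laser.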

HT-29 [11] = assay: Cell cycle arrest in HT29 cells by accumulation at S phase at 70 uM after 3 hrs; format: functional, Homo sapiens; in short: as §3
HT-29 [12] = assay: Cell cycle arrest in HT29 cells by accumulation at G2/M phase at 70 uM after 3 hrs; format: functional, Homo sapiens; in short: as §3
HT-29 [13] = assay: Cell cycle arrest in HT29 cells by accumulation at G0/G1 phase at 70 uM after 6 hrs; format: functional, Homo sapiens; in short: as §3
HT-29 [14] = assay: Cell cycle arrest in HT29 cells by accumulation at S phase at 70 uM after 6 hrs; format: functional, Homo sapiens; in short: as §3
HT-29 [15] = assay: Cell cycle arrest in HT29 cells by accumulation at G2/M phase at 70 uM after 6 hrs; format: functional, Homo sapiens; in short: as §3
HT-29 [16] = assay: Cell cycle arrest in HT29 cells by accumulation at G0/G1 phase at 70 uM after 12 hrs; format: functional, Homo sapiens; in short: as §3
HT-29 [17] = assay: Cell cycle arrest in HT29 cells by accumulation at S phase at 70 uM after 12 hrs; format: functional, Homo sapiens; in short: as §3
HT-29 [18] = assay: Cell cycle arrest in HT29 cells by accumulation at G2/M phase at 70 uM after 12 hrs; format: functional, Homo sapiens; in short: as §3
[19] = target: T1, Cyclin-dependent kinase 2/cyclin E (Homo sapiens, UniProt P24941); assay: Inhibition of CDK2/Cyclin E in presence of 15 uM ATP; format: protein-complex assay
MCF7 [20] = assay: Antiproliferative activity against MCF7 cell line; format: functional, cell-based; conditions: Homo sapiens
In short: (§4)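 Cells grown in DMEM with 10% FCS, glutamine and penicillin/streptomycin at 37 °C, seeded in 96-well plates and preincubated 12 h. Compounds were added in 6-fold dilutions (1-100 µM) for 72 h. IC50 taken from dose-response curves.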

HOS [21] = assay: Antiproliferative activity against HOS cell line; format: functional, cell-based; conditions: Homo sapiens; in short: as §4
G-361 [22] = assay: Antiproliferative activity against G361 cell line; format: functional, cell-based; conditions: Homo sapiens; in short: as §4
K562 [23] = assay: Antiproliferative activity against K562 cell line; format: functional, cell-based; conditions: Homo sapiens; in short: as §4
MCF7 [24] = assay: Viability of MCF7 cells at 100 uM; format: functional, Homo sapiens
In short: (§5)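 Cells grown in DMEM with 10% FCS and 4 mM glutamine at 37 °C, plated in 96-well format, preincubated 12 h, then exposed 72 h. Live cells measured by Calcein AM (1 h) fluorescence at 485/538 nm; % viable cells given at 100 µM compound.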

HOS [25] = assay: Viability of HOS cells at 100 uM; format: functional, Homo sapiens; in short: as §5
G-361 [26] = assay: Viability of G361 cells at 100 uM; format: functional, Homo sapiens; in short: as §5
K562 [27] = assay: Viability of K562 cells at 100 uM; format: functional, Homo sapiens; in short: as §5
[28] = target: T1, Cyclin-dependent kinase 2/cyclin E; assay: Inhibition of CDK2/Cyclin E in presence of 100 uM ATP; format: protein-complex assay
[29] = target: Cyclin-dependent kinase 1/cyclin B (Homo sapiens, UniProt P06493); assay: Inhibition of CDK1/Cyclin B in presence of 100 uM ATP; format: protein-complex assay
[30] = target: Cyclin-dependent kinase 2/cyclin A (Homo sapiens, UniProt P24941); assay: Inhibition of CDK2/Cyclin A in presence of 100 uM ATP; format: protein-complex assay
[31] = target: Cyclin-dependent kinase 4/cyclin D1 (Homo sapiens, UniProt P11802); assay: Inhibition of CDK4/Cyclin D1 in presence of 100 uM ATP; format: protein-complex assay
Cyclin-dependent kinase 4/cyclin D1, sequence (P11802 whole entry): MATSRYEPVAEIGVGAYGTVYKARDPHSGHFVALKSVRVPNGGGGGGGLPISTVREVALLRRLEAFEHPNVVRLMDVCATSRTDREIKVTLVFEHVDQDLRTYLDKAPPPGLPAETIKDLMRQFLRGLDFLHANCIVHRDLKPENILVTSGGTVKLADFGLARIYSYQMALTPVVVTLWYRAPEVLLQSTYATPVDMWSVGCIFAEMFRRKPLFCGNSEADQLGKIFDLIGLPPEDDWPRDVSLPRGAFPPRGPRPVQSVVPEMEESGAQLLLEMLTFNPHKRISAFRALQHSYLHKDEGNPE
Cyclin-dependent kinase 4/cyclin D1, sequence (P24385 whole entry, further chain): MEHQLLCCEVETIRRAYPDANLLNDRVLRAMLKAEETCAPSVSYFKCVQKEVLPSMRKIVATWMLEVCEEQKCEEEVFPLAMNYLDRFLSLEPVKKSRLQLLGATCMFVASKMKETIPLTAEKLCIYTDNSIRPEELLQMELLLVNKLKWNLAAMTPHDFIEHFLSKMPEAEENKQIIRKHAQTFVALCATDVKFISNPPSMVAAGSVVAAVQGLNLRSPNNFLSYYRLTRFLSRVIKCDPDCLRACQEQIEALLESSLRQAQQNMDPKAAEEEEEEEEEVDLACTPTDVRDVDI

[32] = target: Cyclin-dependent kinase 7/ cyclin H (Homo sapiens, UniProt P50613); assay: Inhibition of CDK7/Cyclin H in presence of 100 uM ATP; format: protein-complex assay
Cyclin-dependent kinase 7/ cyclin H, sequence (P51946 whole entry): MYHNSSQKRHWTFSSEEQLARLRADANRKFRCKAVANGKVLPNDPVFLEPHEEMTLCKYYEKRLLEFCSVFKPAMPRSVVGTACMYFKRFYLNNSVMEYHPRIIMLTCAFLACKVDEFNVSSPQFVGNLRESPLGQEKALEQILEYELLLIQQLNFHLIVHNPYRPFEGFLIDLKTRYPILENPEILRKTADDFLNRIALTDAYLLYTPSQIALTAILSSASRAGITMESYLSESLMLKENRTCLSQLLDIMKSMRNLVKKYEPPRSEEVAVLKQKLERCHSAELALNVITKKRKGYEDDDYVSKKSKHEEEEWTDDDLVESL
Cyclin-dependent kinase 7/ cyclin H, sequence (P50613 whole entry): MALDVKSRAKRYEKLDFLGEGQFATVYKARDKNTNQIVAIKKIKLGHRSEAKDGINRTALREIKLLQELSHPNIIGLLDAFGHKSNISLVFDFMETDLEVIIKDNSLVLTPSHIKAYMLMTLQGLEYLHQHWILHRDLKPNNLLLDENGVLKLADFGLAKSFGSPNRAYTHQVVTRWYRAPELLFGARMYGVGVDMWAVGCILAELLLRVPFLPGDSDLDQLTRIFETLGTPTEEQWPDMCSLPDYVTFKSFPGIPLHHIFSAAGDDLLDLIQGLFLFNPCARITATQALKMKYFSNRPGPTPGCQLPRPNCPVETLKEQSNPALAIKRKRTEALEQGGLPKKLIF

CDK9/cyclin T1 = CDK9/cyclin T1 (Homo sapiens, UniProt P50750); assay: Inhibition of CDK9/Cyclin T1 in presence of 100 uM ATP; format: protein-complex assay
CDK9/cyclin T1, sequence (O60563 whole entry): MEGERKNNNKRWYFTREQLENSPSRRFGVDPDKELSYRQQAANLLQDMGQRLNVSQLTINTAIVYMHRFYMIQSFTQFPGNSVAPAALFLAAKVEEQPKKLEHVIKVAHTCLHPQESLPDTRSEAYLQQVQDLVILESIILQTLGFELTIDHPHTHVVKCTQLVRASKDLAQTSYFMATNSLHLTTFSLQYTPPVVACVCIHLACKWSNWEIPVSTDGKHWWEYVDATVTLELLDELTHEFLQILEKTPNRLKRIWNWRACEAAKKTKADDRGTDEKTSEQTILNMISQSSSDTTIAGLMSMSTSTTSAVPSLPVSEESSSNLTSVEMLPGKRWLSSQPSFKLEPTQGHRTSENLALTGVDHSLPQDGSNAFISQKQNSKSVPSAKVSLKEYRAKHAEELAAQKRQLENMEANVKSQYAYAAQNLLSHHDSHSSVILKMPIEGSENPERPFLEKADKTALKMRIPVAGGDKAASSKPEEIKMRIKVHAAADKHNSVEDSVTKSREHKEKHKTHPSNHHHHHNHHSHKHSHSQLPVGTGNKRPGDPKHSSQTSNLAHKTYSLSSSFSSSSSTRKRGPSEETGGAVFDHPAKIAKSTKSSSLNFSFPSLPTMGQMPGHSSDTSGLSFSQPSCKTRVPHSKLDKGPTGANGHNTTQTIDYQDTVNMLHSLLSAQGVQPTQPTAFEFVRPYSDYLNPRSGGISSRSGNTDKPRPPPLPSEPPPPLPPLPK
CDK9/cyclin T1, sequence (P50750 whole entry): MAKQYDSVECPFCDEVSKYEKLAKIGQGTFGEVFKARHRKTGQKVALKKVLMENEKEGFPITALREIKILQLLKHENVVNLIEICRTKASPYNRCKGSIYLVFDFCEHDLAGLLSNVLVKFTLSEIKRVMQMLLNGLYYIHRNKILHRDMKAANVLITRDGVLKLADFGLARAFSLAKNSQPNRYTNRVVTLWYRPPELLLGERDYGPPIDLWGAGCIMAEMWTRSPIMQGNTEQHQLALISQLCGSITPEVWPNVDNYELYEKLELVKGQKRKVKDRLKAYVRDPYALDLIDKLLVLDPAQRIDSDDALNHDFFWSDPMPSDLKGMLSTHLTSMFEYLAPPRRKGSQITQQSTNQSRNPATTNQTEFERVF

Compound	IC50 [19] [µM]	IC50 (MCF7 [20]) [µM]	IC50 (K562 [23]) [µM]	IC50 [28] [µM]	IC50 [29] [µM]	IC50 [30] [µM]	IC50 [31] [µM]	IC50 [32] [µM]	IC50 (CDK9/cyclin T1) [µM]	IC50 (HOS [21]) [µM]	IC50 (G-361 [22]) [µM]	Activity (MCF7 [24]) [%]	Activity (HOS [25]) [%]	Activity (G-361 [26]) [%]	Activity (K562 [27]) [%]	also measured
CC[C@H](CO)Nc1nc(NCc2ccccc2)c2ncn(C(C)C)c2n1 [SELICICLIB]																Activity (HT-29 [1]): 3146605; Activity (HT-29 [2]): 3926015; Activity (HT-29 [3]): 30568; Activity (HT-29 [4]): 19150; Activity (HT-29 [5]): 24350; Activity (HT-29 [6]): 8258813; Activity (HT-29 [7]): 6151085; Activity (HT-29 [8]): 6863365; Activity (HT-29 [9]): 3945095; Activity (HT-29 [10]): 48%; Activity (HT-29 [11]): 1.1%; Activity (HT-29 [12]): 50.9%; Activity (HT-29 [13]): 44%; Activity (HT-29 [14]): 0.1%; Activity (HT-29 [15]): 55.9%; Activity (HT-29 [16]): 64.5%; Activity (HT-29 [17]): 1.1%; Activity (HT-29 [18]): 34.5%
Nc1n[nH]c(N)c1/N=N/c1ccccc1O	2.5	> 100	> 100							> 100	> 100	72	84	74	72	
Nc1n[nH]c(N)c1/N=N/c1cccc2c1CCCC2	15	81	55							92	77	39	32	27	26	
Nc1n[nH]c(N)c1/N=N/c1ccccc1CO	17	> 100	> 100	77	> 100	> 100	> 100	> 100	26	> 100	> 100	51	87	84	86	
Nc1n[nH]c(N)c1/N=N/c1cccc2ccccc12	10	> 100	50							> 100	> 100	56	79	55	7.7	
Nc1n[nH]c(N)c1/N=N/c1cccc([N+](=O)[O-])c1	23	65	79	68	> 100	> 100	70	> 100	12.4	> 100	> 100	44	95	69	28	
Nc1n[nH]c(N)c1/N=N/c1ccccc1[N+](=O)[O-]	6.1	> 100	100	22	42	88	16	77	5.6	> 100	> 100	62	57	58	48	
Nc1n[nH]c(N)c1/N=N/c1cccc(O)c1	6	> 100	> 100	51	> 100	> 100	56	82	1.5	> 100	> 100	71	83	70	53	

Now from value to compound, other results behind:

IC50 [19] [µM]	IC50 (MCF7 [20]) [µM]	IC50 (K562 [23]) [µM]	IC50 [28] [µM]	IC50 [29] [µM]	IC50 [30] [µM]	IC50 [31] [µM]	IC50 [32] [µM]	IC50 (CDK9/cyclin T1) [µM]	Compound	IC50 (HOS [21]) [µM]	IC50 (G-361 [22]) [µM]	Activity (MCF7 [24]) [%]	Activity (HOS [25]) [%]	Activity (G-361 [26]) [%]	Activity (K562 [27]) [%]	also measured
22	> 100	> 100	100	> 100	> 100	> 100	> 100	15	Nc1n[nH]c(N)c1/N=N/c1ccccc1	> 100	> 100	74	83	75	90	
> 100	> 100	> 100							Nc1n[nH]c(N)c1/N=N/c1ccc(C(=O)O)cc1	> 100	> 100	97	92	86	96	
28	> 100	> 100							Nc1n[nH]c(N)c1/N=N/c1cccc(C(=O)O)c1	> 100	> 100	102	94	93	84	
92	> 100	> 100							Nc1n[nH]c(N)c1/N=N/c1ccccc1C(=O)O	> 100	> 100	97	91	96	89	
40	> 100	71							Nc1n[nH]c(N)c1/N=N/c1ccc([N+](=O)[O-])cc1	> 100	> 100	60	80	61	25	
